Experimental data from ChEMBL document CHEMBL1157524, “Synthesis and SAR of a mGluR5 allosteric partial antagonist lead: unexpected modulation of pharmacology with slight structural modifications to a 5-(phenylethynyl)pyrimidine scaffold” (Bioorg Med Chem Lett, 2008).

Tests used:
[1] = target: T1, Metabotropic glutamate receptor 5 (Rattus norvegicus, UniProt P31424); assay: Activity at rat mGluR5 expressed in HEK293A cells; format: cell-based, HEK293-A
[2] = target: T1, Metabotropic glutamate receptor 5; assay: (§1) Antagonist activity at rat mGluR5 expressed in HEK293A cells assessed as inhibition of glutamate-induced calcium fluorescence; format: functional, cell-based, HEK293-A
[3] = target: Metabotropic glutamate receptor 5 (Rattus norvegicus) (UniProt P31424); assay: as §1; format: functional, cell-based; set-up: concentration or dose not given beside the values; conditions: HEK293-A
[4] = target: Metabotropic glutamate receptor 5 (Rattus norvegicus) (UniProt P31424); assay: Induction of rat mGluR5 activation expressed in HEK293A cells assessed as maximal response in presence of glutamate; format: cell-based; conditions: HEK293-A
Method in brief: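 Potentiator mode in rat mGluR5 HEK293A cells loaded with Fluo4-AM (4.0 µM, 45 min, 37 °C) in HBSS/20 mM Hepes/2.5 mM probenecid, pH 7.4. Compound added at 19 s, then submaximal glutamate (150–165 nM) at 109 s. Calcium fluorescence read and compared with maximal glutamate response. Vehicle 0.3% DMSO. Triplicate on three days.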

[5] = target: T1, Metabotropic glutamate receptor 5; assay: Displacement of [3H]methoxy-PEPy from rat mGluR5 expressed in HEK293A cells; format: cell-based, HEK293-A
Method in brief: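 Membranes from HEK293A cells with rat mGluR5 were incubated with 2 nM (final) [³H]methoxy-PEPy in 50 mM Tris, 0.9% NaCl, pH 7.4. Incubation was 60 min at room temperature with shaking. Bound ligand was separated by GF/B filtration with four buffer washes and counted by scintillation. MPEP defined nonspecific binding. Triplicate on three days.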

T1 sequence (P31424 whole entry): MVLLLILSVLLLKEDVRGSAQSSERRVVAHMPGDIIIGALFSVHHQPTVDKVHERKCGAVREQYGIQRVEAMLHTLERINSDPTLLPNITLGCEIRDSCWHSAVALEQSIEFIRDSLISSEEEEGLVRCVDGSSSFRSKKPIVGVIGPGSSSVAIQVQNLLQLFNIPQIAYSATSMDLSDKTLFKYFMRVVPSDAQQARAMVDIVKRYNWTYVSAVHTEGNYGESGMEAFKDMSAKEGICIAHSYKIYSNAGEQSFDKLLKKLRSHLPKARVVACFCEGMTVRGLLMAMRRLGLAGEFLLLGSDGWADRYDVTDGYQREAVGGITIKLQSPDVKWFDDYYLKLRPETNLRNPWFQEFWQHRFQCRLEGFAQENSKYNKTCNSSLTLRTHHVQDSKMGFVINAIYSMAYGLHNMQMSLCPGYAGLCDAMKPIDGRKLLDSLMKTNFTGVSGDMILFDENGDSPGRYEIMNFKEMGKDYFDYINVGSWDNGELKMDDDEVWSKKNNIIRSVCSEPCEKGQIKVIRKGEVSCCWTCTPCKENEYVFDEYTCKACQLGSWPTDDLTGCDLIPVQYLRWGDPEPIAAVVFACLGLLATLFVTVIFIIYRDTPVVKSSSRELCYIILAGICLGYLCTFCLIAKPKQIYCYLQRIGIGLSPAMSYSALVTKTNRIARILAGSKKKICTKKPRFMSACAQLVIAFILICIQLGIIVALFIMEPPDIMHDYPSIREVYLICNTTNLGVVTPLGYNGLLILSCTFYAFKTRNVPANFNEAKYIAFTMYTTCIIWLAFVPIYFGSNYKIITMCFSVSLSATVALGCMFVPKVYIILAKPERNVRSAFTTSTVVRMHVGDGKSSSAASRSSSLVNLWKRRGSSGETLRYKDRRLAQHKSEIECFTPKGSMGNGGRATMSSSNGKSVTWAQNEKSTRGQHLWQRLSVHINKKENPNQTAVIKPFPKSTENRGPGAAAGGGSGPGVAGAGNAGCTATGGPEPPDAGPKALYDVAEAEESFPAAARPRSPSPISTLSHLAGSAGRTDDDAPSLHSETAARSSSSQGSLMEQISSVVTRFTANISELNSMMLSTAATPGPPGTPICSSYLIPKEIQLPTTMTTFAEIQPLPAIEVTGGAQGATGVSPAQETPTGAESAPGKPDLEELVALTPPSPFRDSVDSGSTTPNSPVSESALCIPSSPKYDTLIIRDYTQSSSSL
Sequence of Metabotropic glutamate receptor 5 (Rattus norvegicus) (P31424 21-1203 limits assumed): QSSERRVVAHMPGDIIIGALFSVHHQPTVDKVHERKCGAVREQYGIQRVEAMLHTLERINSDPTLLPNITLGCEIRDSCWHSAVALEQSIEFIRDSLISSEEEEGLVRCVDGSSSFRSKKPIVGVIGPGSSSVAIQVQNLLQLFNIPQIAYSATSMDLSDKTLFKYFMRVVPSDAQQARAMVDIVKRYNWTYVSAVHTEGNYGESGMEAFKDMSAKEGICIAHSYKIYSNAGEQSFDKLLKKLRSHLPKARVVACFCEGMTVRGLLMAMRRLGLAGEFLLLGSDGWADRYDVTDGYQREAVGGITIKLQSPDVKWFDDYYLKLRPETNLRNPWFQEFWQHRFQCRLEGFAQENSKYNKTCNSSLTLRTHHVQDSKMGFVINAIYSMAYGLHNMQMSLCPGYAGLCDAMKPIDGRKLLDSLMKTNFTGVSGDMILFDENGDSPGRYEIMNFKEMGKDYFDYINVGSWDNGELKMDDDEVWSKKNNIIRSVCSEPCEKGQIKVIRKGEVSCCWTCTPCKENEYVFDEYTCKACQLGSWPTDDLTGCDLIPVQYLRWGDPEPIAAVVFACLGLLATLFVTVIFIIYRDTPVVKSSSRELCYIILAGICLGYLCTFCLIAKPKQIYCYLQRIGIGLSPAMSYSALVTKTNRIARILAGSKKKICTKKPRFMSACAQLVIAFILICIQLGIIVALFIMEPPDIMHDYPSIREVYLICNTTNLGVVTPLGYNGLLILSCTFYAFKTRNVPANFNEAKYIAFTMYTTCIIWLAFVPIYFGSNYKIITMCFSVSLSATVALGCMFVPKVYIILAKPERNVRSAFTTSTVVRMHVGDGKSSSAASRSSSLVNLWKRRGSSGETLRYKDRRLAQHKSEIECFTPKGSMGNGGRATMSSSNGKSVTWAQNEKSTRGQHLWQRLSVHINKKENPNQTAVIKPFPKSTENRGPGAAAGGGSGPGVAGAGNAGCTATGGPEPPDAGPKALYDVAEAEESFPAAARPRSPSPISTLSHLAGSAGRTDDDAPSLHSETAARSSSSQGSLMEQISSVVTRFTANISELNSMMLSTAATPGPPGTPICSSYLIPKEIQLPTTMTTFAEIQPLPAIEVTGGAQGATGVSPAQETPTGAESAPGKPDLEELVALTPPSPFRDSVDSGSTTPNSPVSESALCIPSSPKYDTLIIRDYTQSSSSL

| Compound | IC50 [2] | Activity [3] | further results |
| --- | --- | --- | --- |
| Clc1ccc(C#Cc2cncnc2)cc1 |  |  | EC50 [1]: 3900 nM |
| Clc1cccc(C#Cc2cncnc2)c1 | 34 nM | 100% |  |
| COc1cccc(C#Cc2ccc(C)cn2)c1 |  | 50% |  |
| Cc1ccc(C#Cc2cncc(Br)c2)nc1 |  | 50% |  |
| O=C(Nc1ccc(Cl)cc1CN1C(=O)c2ccccc2C1=O)c1ccccc1O |  |  | Activity [4]: < 70% |
| Fc1cccc(/C=N/N=C/c2cccc(F)c2)c1 |  |  | Activity [4]: < 70% |
| Cc1cccc(C#Cc2cncnc2)c1 | 7 nM | 100% |  |
| O=C(Nc1cccc(F)c1)c1cccc(Cl)c1 |  | 58% | EC50 [2]: 297 nM |
| FC(F)(F)c1cccc(C#Cc2cncnc2)c1 | 450 nM | 100% |  |
| Cc1ccc(C#Cc2cncnc2)cc1 |  |  | EC50 [1]: 3300 nM; Activity [4]: 99% |
| Cc1ccc(C)c(C#Cc2cncnc2)c1 | 11200 nM | 58% |  |
| C(#Cc1cncnc1)c1ccccc1 | 480 nM | 71% | Ki [5]: 126 nM |
| Cc1cc(C#Cc2cncnc2)ccc1F | 350 nM | 100% |  |
| Fc1cc(F)cc(C#Cc2cncnc2)c1 | 6400 nM | 100% |  |
| CCc1ccc(C#Cc2cncnc2)cc1 |  |  | EC50 [1]: 18800 nM |
| C(#Cc1cncnc1)c1ccc(-c2ccccc2)cc1 | 7800 nM | 100% |  |
| N#Cc1cccc(C(=O)Nc2cc(-c3ccccc3)nn2-c2ccccc2)c1 |  |  | Activity [4]: < 70% |
| O=Cc1ccc(C#Cc2cncnc2)cc1 |  |  | EC50 [1]: 7900 nM |
